Consider two compounds from ChEMBL document CHEMBL5325511, “Discovery of N-(4-(Aminomethyl)phenyl)-5-methylpyrimidin-2-amine Derivatives as Potent and Selective JAK2 Inhibitors” (ACS Med Chem Lett, 2023).

Data set [1] in a line: Oral bioavailability in Sprague-Dawley rat at 5 mg/kg measured upto 24 hrs by LC-MS/MS analysis. Format: ADME, organism-based. The settings on record: in vivo. The gist of the method: (§1)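 Sprague–Dawley rats, n = 5 per group, dosed at 5 mg/kg as a solution in 2% ethanol and 1% Tween 80, pH 5.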
Data set [2] addresses Non-receptor tyrosine-protein kinase TYK2 (Homo sapiens, UniProt P29597). Kind of data set: Inhibition of TYK2 (unknown origin) in presence of Mg/ATP mixture by [gamma p33]-ATP based radiometric assay.
In data set [3] the target is T1, Tyrosine-protein kinase JAK2 (Homo sapiens, UniProt O60674). As to the kind of experiment: Inhibition of human JAK2 JH1 expressed in baculovirus infected Sf9 cells assessed as residual activity at 100 nM relative to control.
T1 sequence (O60674 whole entry): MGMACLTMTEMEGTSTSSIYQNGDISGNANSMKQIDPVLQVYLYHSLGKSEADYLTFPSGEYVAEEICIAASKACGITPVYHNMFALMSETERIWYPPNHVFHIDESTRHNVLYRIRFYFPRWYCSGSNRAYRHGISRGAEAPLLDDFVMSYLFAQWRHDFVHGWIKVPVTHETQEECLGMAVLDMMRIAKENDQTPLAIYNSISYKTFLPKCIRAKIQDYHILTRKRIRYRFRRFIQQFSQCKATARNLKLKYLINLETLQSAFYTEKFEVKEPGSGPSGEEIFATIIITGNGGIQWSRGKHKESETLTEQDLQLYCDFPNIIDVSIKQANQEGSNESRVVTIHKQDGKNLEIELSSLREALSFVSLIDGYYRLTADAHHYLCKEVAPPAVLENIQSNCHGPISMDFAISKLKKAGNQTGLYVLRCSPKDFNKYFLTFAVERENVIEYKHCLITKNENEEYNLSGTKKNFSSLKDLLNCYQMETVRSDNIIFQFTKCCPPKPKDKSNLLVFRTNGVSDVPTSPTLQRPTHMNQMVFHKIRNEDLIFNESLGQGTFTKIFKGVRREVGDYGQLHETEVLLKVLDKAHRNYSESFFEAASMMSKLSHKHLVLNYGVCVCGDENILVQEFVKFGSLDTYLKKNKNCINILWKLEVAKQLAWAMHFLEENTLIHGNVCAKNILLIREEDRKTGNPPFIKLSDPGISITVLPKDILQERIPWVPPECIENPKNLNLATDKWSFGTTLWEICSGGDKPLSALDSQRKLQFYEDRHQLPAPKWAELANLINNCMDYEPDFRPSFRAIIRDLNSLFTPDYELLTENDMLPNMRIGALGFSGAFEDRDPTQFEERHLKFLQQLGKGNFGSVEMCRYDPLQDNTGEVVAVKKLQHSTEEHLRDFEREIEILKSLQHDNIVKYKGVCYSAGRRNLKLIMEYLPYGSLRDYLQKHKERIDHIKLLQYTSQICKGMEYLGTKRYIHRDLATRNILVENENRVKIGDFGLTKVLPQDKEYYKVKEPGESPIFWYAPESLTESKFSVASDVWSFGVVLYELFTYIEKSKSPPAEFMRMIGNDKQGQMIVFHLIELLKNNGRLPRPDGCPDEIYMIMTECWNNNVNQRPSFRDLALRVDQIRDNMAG
In data set [4] the target is Tyrosine-protein kinase JAK2 (Homo sapiens, UniProt O60674, V617F). Kind of data set: Inhibition of JAK2 V617F mutant in human SET2 cells. It is filed as cell-based. The method, boiled down:
(§2)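 Cell proliferation assay. IC50 is the concentration that inhibits proliferation by 50%, taken from dose–response curves. Mean ± SEM of at least three independent experiments.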

The nature of data set [5]: Selectivity ratio of IC50 for TYK2 (unknown origin) to IC50 for JAK2 (unknown origin).
Data set [6] concerns the target Tyrosine-protein kinase JAK2 (Mus musculus, UniProt Q62120, V617F). As to the kind of experiment: Inhibition of JAK2 V617F mutant in mouse BaF3 cells. It is filed as cell-based. The method, boiled down:
as §2

Data set [7] has as its target Tyrosine-protein kinase JAK1 (Homo sapiens, UniProt P23458). As to the kind of experiment: Inhibition of JAK1 (unknown origin) in presence of Mg/ATP mixture by [gamma p33]-ATP based radiometric assay. The method, boiled down: (§3)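 IC50 values determined by Eurofins Discovery.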
Data set [8] in a line: Metabolic stability in human liver microsomes assessed as half life. It is filed as ADME, Microsome.
Data set [9] concerns the target T2, Tyrosine-protein kinase JAK3 (Homo sapiens, UniProt P52333).
T2 sequence (P52333 whole entry): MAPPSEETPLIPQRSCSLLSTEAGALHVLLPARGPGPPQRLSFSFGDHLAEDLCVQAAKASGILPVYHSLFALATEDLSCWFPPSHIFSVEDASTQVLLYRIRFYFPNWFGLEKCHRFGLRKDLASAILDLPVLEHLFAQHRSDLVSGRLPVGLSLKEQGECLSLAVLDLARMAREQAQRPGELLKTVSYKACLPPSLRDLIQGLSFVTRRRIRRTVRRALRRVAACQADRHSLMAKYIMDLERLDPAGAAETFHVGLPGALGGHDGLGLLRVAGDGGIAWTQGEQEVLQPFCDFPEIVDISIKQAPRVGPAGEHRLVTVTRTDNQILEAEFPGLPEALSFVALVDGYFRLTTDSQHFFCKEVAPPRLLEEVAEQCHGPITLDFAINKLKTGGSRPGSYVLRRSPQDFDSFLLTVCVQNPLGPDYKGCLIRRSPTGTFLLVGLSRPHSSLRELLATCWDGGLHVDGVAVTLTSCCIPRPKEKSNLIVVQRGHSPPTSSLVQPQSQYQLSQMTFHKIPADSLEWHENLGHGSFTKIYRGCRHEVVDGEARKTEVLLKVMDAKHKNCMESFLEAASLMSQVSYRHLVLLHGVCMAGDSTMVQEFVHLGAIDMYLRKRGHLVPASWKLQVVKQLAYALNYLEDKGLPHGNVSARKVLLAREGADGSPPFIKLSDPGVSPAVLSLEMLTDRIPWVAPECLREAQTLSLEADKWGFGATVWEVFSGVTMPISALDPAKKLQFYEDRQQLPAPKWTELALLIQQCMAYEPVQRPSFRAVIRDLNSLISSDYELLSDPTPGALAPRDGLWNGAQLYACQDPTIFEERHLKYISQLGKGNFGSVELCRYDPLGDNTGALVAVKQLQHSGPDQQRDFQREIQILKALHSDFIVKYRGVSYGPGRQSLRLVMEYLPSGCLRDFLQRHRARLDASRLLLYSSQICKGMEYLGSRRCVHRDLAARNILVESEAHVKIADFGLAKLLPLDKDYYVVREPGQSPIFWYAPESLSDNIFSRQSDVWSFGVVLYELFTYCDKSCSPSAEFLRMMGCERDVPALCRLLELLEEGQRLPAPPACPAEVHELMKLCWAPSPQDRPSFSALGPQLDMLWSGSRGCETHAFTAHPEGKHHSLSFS
Kind of data set: Inhibition of JAK3 (unknown origin) in presence of Mg/ATP mixture by [gamma p33]-ATP based radiometric assay.

A short description of data set [10]: Selectivity ratio of IC50 for FLT3 (unknown origin) to IC50 for JAK2 (unknown origin).
Data set [11] is described as follows: Half life in Sprague-Dawley rat at 5 mg/kg, po measured upto 24 hrs by LC-MS/MS analysis. It is filed as ADME, organism-based. The settings on record: in vivo. The method, boiled down: (§4)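 Sprague–Dawley rats, n = 5, dosed at 5 mg/kg as a solution in 2% ethanol and 1% Tween 80, pH 5.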
Data set [12] concerns the target T3, Receptor-type tyrosine-protein kinase FLT3 (Homo sapiens, UniProt P36888).
T3 sequence (P36888 whole entry): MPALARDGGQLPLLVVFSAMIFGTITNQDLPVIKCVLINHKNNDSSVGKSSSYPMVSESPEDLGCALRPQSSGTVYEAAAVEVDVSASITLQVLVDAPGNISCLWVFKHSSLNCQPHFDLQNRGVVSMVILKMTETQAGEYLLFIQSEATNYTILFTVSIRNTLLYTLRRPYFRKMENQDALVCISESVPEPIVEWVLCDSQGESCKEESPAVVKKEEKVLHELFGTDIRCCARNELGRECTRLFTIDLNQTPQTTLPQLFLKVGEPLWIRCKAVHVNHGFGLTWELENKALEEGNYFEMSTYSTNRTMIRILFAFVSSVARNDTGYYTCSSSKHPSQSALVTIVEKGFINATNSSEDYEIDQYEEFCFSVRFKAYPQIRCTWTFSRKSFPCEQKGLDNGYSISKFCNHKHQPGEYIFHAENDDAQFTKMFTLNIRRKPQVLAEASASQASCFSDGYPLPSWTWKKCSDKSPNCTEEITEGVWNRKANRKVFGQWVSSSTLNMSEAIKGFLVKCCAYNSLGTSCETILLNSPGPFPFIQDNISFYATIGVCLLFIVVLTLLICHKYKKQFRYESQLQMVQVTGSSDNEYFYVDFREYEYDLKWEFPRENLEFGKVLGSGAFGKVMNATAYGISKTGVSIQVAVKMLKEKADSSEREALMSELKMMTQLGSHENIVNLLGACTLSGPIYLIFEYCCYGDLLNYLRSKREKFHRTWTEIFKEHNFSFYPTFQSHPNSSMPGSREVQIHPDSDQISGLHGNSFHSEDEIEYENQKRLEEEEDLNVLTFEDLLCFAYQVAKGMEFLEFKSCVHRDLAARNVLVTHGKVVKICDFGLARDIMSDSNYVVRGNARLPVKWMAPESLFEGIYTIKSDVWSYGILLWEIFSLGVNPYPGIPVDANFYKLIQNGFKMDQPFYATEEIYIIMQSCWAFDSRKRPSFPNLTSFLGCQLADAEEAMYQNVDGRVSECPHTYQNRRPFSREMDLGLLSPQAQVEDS
As to the kind of experiment: Inhibition of FLT3 in human MOLM-13 cells. Format: cell-based. The gist of the method: as §2

A short description of data set [13]: Tmax in Sprague-Dawley rat at 5 mg/kg, po measured upto 24 hrs by LC-MS/MS analysis. Format: ADME, organism-based. The settings on record: in vivo. The gist of the method:
as §1

Data set [14] addresses T3, Receptor-type tyrosine-protein kinase FLT3. As to the kind of experiment: Inhibition of FLT3 (unknown origin) in presence of Mg/ATP mixture by [gamma p33]-ATP based radiometric assay. The gist of the method:
as §3

A short description of data set [15]: AUC(0 to t) in Sprague-Dawley rat at 5 mg/kg, po measured upto 24 hrs by LC-MS/MS analysis. It is filed as ADME, organism-based. More on the design: time < 24 hrs, dose 5 mg/kg, route po. The settings on record: in vivo. The method, boiled down:
as §4

Data set [16] in a line: Cmax in Sprague-Dawley rat at 5 mg/kg, po measured upto 24 hrs by LC-MS/MS analysis. On the set-up: dose 5 mg/kg, time < 24 hrs, route po. The settings on record: in vivo. It is filed as ADME, organism-based. The method, boiled down: as §4
Data set [17] in a line: Selectivity ratio of IC50 for JAK3 (unknown origin) to IC50 for JAK2 (unknown origin).
The nature of data set [18]: Clearance in Sprague-Dawley rat at 5 mg/kg, po measured upto 24 hrs by LC-MS/MS analysis. Format: ADME, organism-based. The settings on record: in vivo. The gist of the method:
as §4

Data set [19] deals with T1, Tyrosine-protein kinase JAK2. As to the kind of experiment: Inhibition of JAK2 (unknown origin) in presence of Mg/ATP mixture by [gamma p33]-ATP based radiometric assay. The method, boiled down:
as §3

Sequence of Non-receptor tyrosine-protein kinase TYK2 (P29597 whole entry): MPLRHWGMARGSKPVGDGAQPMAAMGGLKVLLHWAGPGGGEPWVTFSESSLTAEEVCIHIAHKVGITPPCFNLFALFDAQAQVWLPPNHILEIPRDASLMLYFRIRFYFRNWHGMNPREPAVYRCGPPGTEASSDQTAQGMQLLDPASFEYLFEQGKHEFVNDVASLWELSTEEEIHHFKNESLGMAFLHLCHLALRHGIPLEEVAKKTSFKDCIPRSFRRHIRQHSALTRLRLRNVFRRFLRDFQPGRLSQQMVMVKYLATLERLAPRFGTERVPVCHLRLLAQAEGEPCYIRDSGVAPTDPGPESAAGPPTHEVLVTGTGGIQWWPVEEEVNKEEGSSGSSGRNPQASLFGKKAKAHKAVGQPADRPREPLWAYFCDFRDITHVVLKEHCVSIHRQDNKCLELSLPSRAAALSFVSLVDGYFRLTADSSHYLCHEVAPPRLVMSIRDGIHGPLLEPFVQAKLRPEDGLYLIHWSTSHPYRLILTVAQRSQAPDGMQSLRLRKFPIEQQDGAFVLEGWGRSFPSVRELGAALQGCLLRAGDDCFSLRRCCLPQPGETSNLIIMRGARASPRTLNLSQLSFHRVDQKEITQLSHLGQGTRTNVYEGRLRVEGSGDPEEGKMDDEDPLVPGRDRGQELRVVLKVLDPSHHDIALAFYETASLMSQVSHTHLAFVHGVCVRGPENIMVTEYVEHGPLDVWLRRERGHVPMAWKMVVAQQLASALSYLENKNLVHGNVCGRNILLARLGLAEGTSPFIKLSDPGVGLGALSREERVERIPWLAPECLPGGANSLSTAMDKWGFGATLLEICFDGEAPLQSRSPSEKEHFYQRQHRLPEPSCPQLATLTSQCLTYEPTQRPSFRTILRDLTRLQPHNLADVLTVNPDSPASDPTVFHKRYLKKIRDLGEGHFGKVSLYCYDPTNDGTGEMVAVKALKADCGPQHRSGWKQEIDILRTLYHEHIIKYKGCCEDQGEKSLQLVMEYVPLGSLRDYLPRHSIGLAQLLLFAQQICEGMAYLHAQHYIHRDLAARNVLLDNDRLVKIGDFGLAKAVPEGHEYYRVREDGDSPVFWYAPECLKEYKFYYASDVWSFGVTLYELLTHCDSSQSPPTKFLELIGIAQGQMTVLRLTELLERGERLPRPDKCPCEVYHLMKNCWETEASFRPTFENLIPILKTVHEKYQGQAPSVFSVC
Sequence of Tyrosine-protein kinase JAK2 (Homo sapiens, UniProt O60674, V617F) (O60674 whole entry V617F): as the sequence (O60674 whole entry) above, with V617F counted along it
Sequence of Tyrosine-protein kinase JAK2 (Mus musculus, UniProt Q62120, V617F) (Q62120 as listed by the source V617F): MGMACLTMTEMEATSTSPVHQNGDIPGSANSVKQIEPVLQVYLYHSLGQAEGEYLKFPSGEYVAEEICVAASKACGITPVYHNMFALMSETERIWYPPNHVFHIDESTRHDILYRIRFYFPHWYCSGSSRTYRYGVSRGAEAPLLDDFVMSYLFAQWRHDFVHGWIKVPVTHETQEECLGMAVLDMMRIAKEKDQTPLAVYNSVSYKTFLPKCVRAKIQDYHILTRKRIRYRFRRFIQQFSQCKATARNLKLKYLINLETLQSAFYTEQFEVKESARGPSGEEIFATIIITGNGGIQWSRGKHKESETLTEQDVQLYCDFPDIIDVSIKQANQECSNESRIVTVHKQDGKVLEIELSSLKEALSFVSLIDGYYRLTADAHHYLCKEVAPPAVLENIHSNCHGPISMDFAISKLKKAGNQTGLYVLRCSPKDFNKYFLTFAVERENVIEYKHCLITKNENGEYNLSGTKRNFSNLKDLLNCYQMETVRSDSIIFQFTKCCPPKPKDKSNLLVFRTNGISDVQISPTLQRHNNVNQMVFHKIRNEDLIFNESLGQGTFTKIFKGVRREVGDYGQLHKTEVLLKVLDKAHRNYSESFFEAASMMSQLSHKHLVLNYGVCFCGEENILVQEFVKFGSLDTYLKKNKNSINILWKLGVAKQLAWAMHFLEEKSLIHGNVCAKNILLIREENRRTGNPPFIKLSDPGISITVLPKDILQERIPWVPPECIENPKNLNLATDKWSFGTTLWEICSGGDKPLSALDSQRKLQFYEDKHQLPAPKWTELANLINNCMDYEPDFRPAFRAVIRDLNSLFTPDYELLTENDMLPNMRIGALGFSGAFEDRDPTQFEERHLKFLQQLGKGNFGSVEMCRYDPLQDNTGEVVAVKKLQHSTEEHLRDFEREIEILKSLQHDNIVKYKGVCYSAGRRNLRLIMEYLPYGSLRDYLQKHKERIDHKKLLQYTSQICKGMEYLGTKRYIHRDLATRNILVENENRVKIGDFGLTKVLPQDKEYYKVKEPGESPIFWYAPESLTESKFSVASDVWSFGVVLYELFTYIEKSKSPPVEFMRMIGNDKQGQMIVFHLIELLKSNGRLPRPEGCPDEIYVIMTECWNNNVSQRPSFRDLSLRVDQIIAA
Sequence of Tyrosine-protein kinase JAK1 (P23458 whole entry): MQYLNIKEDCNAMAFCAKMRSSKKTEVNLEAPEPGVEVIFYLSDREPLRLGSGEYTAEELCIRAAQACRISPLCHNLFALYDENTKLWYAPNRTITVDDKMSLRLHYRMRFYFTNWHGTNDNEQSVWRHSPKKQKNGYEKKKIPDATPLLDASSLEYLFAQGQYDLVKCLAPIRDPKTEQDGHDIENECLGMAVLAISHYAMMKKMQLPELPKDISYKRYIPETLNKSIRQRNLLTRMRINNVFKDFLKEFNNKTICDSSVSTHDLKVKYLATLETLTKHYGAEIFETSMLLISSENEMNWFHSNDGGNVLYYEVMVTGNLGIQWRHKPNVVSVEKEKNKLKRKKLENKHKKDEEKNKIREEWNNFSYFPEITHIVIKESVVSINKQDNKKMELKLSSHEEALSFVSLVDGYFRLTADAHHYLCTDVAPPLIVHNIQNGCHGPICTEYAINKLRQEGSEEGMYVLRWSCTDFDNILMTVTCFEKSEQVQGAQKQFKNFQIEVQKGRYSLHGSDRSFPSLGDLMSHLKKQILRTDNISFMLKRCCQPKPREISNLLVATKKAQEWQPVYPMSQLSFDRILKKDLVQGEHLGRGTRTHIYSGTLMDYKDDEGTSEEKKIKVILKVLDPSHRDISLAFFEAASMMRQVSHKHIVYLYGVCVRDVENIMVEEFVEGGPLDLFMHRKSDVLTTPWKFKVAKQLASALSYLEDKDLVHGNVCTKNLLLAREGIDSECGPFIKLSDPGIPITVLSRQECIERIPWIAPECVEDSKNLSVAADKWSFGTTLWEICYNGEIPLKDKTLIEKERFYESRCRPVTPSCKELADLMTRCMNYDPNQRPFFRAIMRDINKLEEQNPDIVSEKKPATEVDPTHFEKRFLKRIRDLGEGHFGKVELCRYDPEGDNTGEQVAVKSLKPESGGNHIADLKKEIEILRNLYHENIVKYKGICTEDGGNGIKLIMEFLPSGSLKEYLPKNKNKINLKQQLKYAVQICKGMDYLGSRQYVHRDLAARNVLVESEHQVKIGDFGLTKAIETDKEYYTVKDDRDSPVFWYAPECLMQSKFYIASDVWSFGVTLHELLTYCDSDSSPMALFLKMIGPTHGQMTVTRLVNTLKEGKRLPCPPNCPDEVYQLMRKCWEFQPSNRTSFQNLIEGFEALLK

For orientation: bioavailability means dose-corrected exposure relative to a reference, in per cent. A higher bioavailability goes with good availability. For orientation: IC50 means the concentration needed to halve the response being measured. Broadly, the half-life is the time in which the quantity being followed falls by half. As a reminder, the Tmax is the time from dosing to the highest level. The term Cmax denotes the peak of the concentration-time curve. `Cc1cnc(Nc2ccc(CNS(=O)(=O)C3CC3)cc2)nc1-c1cnn(C(C)C)c1` showed a bioavailability in [1] of 40.5%. For the same compound, the IC50 is 204 nM in [2]; 109 nM in [4]; 53.3 nM in data set [6]; 178 nM in [7]; 265 nM in [9]; 1250 nM in data set [12]. For the same compound, the IC50 in data set [14] is 297 nM; in [19], 5 nM. The Activity in [3] was 1%. For the same compound, the values for the Ratio IC50 in data set [5], in data set [10] and in [17] were 40.8, 59.4 and 53, respectively. Also, the half-life in data set [8] is > 2 h. For the same compound, the t1/2 in data set [11] (po, 5 mg/kg, 24 h) was determined as 3.5 h. In addition, the Tmax in [13] (po, 5 mg/kg, 24 h) turned out to be 1.6 h. Besides, in data set [15], the AUCt came out at 2011.6 ng·h/mL. Besides, the Cmax in data set [16] (24 h) was found to be 89.3 ng/mL. The same compound yielded a CL in data set [18] of 355 mL/min/kg.
The compound `CCS(=O)(=O)NCc1ccc(Nc2ncc(C)c(-c3cnn(C(C)C)c3)n2)cc1` registered a bioavailability in [1] of 35.7%. Besides, the IC50 came out at 192 nM in [2]; 212 nM in data set [4]; 69.2 nM in data set [6]; 142 nM in data set [7]; 287 nM in [9]; 1510 nM in data set [12]. Besides, the IC50 in data set [14] worked out at 412 nM; in data set [19], 6 nM. In data set [3], the Activity is 0%. Besides, the Ratio IC50 amounted to 32 in [5], 68.7 in [10] and 47.8 in data set [17]. Also, the half-life is > 2 h in data set [8] and 6.3 h in [11] (Sprague-Dawley). The Tmax in data set [13] (Sprague-Dawley, read-out: Tmax) stood at 1 h. Also, the AUCt in [15] worked out at 1556.8 ng·h/mL. The maximum concentration (Cmax) in data set [16] (Sprague-Dawley, read-out: Cmax) was 77.8 ng/mL. In data set [18], this compound yielded a CL of 340 mL/min/kg.
